Experimental data reported in ChEMBL document CHEMBL1127574, “Design and synthesis of ellipticinium salts and 1,2-dihydroellipticines with high selectivities against human CNS cancers in vitro” (1994).

Key:
Assay type in all cases: functional
A549 [1] = experiment: Tested in vitro for cytotoxicity in A549/ATCC cell lines; conditions: Homo sapiens
Procedure, shortened: (§1)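 Compounds dissolved in DMSO, then diluted 500-fold into aqueous medium. The resulting aqueous solutions or suspensions were added to the cultured human tumour cell lines, and the cells were exposed for 48 h. Growth was read colorimetrically in one of two ways: a metabolic assay in which viable cells reduce a tetrazolium salt to a formazan dye, or a protein stain for total cellular protein.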

A498 = experiment: Tested in vitro for cytotoxicity in A498 cell line of Renal cancer; conditions: Homo sapiens, read-out: Log TGI (converted); procedure, shortened: as §1
ACHN = experiment: Tested in vitro for cytotoxicity in ACHN cell line of Renal cancer; conditions: Homo sapiens, read-out: Log TGI (converted); procedure, shortened: as §1
A549 [2] = experiment: Tested in vitro for cytotoxicity in A549/ATCC cell line of Non-Small Cell Lung Cancer; conditions: Homo sapiens, read-out: Log TGI (converted); procedure, shortened: as §1
CAKI-1 [3] = experiment: Tested in vitro for cytotoxicity in CAKI-1 cell lines; conditions: Homo sapiens; procedure, shortened: as §1
CCRF-CEM [4] = experiment: Tested in vitro for cytotoxicity in CCRF-CEM cell line of Leukemia; conditions: Homo sapiens, read-out: Log TGI (converted); procedure, shortened: as §1
CCRF-CEM [5] = experiment: Tested in vitro for cytotoxicity in CCRF-CEM cell lines; conditions: Homo sapiens; procedure, shortened: as §1
COLO 205 = experiment: Tested in vitro for cytotoxicity in COLO 205 cell line of Colon Cancer; conditions: Homo sapiens, read-out: Log TGI (converted); procedure, shortened: as §1
CAKI-1 [6] = experiment: Tested in vitro for cytotoxicity in CAKI-1 cell line of Renal cancer; conditions: Homo sapiens, read-out: Log TGI (converted); procedure, shortened: as §1
DMS-114 [7] = experiment: Tested in vitro for cytotoxicity in DMS114 cell lines; conditions: Homo sapiens; procedure, shortened: as §1
DLD-1 = experiment: Tested in vitro for cytotoxicity in DLD-1 cell line of Colon Cancer; conditions: Homo sapiens, read-out: Log TGI (converted); procedure, shortened: as §1
DMS-114 [8] = experiment: Tested in vitro for cytotoxicity in DMS114 cell line of Small Cell Lung Cancer; conditions: Homo sapiens, read-out: Log TGI (converted); procedure, shortened: as §1
DMS-273 = experiment: Tested in vitro for cytotoxicity in DMS273 cell line of Small Cell Lung Cancer; conditions: Homo sapiens, read-out: Log TGI (converted); procedure, shortened: as §1
HCT-15 = experiment: Tested in vitro for cytotoxicity in HCT-15 cell line of Colon Cancer; conditions: Homo sapiens, read-out: Log TGI (converted); procedure, shortened: as §1
HOP-62 = experiment: Tested in vitro for cytotoxicity in HOP-62 cell line of Non-Small Cell Lung Cancer; conditions: Homo sapiens, read-out: Log TGI (converted); procedure, shortened: as §1
HL-60 = experiment: Tested in vitro for cytotoxicity in HL-60(TB) cell line of Leukemia; conditions: Homo sapiens, read-out: Log TGI (converted)
Procedure, shortened: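 Compounds were dissolved in DMSO and diluted 500-fold in aqueous medium. Aliquots of the resulting solution or suspension were added to the cultured cells for 48 h. Growth was read colorimetrically, either by tetrazolium reduction to formazan in viable cells or by a total-protein stain.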

HCC 2998 = experiment: Tested in vitro for cytotoxicity in HCC2998 cell line of Colon Cancer; conditions: Homo sapiens, read-out: Log TGI (converted); procedure, shortened: as §1
HOP-18 = experiment: Tested in vitro for cytotoxicity in HOP-18 cell line of Non-Small Cell Lung Cancer; conditions: Homo sapiens, read-out: Log TGI (converted); procedure, shortened: as §1
HT-29 = experiment: Tested in vitro for cytotoxicity in HT-29 cell line of Colon Cancer; conditions: Homo sapiens, read-out: Log TGI (converted); procedure, shortened: as §1
HOP-92 = experiment: Tested in vitro for cytotoxicity in HOP-92 cell line of Non-Small Cell Lung Cancer; conditions: Homo sapiens, read-out: Log TGI (converted); procedure, shortened: as §1
IGROV-1 [9] = experiment: Tested in vitro for cytotoxicity in IGROV1 cell lines; conditions: Homo sapiens; procedure, shortened: as §1
IGROV-1 [10] = experiment: Tested in vitro for cytotoxicity in IGROV1 cell line of Ovarian Cancer; conditions: Homo sapiens, read-out: Log TGI (converted); procedure, shortened: as §1
K562 = experiment: Tested in vitro for cytotoxicity in K-562 cell line of Leukemia; conditions: Homo sapiens, read-out: Log TGI (converted); procedure, shortened: as §1
KM12 = experiment: Tested in vitro for cytotoxicity in KM12 cell line of Colon Cancer; conditions: Homo sapiens, read-out: Log TGI (converted); procedure, shortened: as §1
M19-MEL = experiment: Tested in vitro for cytotoxicity in M19-MEL cell line of Melanoma; conditions: Homo sapiens, read-out: Log TGI (converted); procedure, shortened: as §1
M14 = experiment: Tested in vitro for cytotoxicity in M14 cell line of Melanoma; conditions: Homo sapiens, read-out: Log TGI (converted); procedure, shortened: as §1
LOX IMVI = experiment: Tested in vitro for cytotoxicity in LOX IMVI cell line of Melanoma; conditions: Homo sapiens, read-out: Log TGI (converted); procedure, shortened: as §1
LXFL 529 = experiment: Tested in vitro for cytotoxicity in LXFL-529 cell line of Non-Small Cell Lung Cancer; conditions: Homo sapiens, read-out: Log TGI (converted); procedure, shortened: as §1
Malme-3M [11] = experiment: Tested in vitro for cytotoxicity in MALME-3M; conditions: Homo sapiens; procedure, shortened: as §1
Malme-3M [12] = experiment: Tested in vitro for cytotoxicity in MALME-3M cell line of Melanoma; conditions: Homo sapiens, read-out: Log TGI (converted); procedure, shortened: as §1
NCI-H522 = experiment: Tested in vitro for cytotoxicity in NCI-H522 cell line of Non-Small Cell Lung Cancer; conditions: Homo sapiens, read-out: Log TGI (converted); procedure, shortened: as §1

COc1ccc2[nH]c3c(C)c4c(c(C)c3c2c1)CN(C)C=C4
GI50 (A549 [1]): 0.993 µM
TGI (A498): 63.1 µM
TGI (ACHN): 63.1 µM
TGI (A549 [2]): 50.1 µM
GI50 (CAKI-1 [3]): 20.1 µM
TGI (CCRF-CEM [4]): 15.8 µM
GI50 (CCRF-CEM [5]): 2.64 µM
TGI (COLO 205): 5.01 µM
TGI (CAKI-1 [6]): 31.6 µM
GI50 (DMS-114 [7]): 0.525 µM
TGI (DLD-1): 20 µM
TGI (DMS-114 [8]): 2.51 µM
TGI (DMS-273): 12.6 µM
TGI (HCT-15): > 100 µM
TGI (HOP-62): 3.16 µM
TGI (HL-60): 63.1 µM
TGI (HCC 2998): 12.6 µM
TGI (HOP-18): 39.8 µM
TGI (HT-29): 25.1 µM
TGI (HOP-92): 25.1 µM
GI50 (IGROV-1 [9]): 1.68 µM
TGI (IGROV-1 [10]): 39.8 µM
TGI (K562): > 100 µM
TGI (KM12): 15.8 µM
TGI (M19-MEL): 2.51 µM
TGI (M14): 25.1 µM
TGI (LOX IMVI): 25.1 µM
TGI (LXFL 529): 5.01 µM
GI50 (Malme-3M [11]): 1.44 µM
TGI (Malme-3M [12]): 5.01 µM
TGI (NCI-H522): 5.01 µM
